In ChEMBL document CHEMBL1126049, “Bioreductive fluorescent markers for hypoxic cells: a study of 2-nitroimidazoles with 1-substituents containing fluorescent, bridgehead-nitrogen, bicyclic systems” (J Med Chem, 1992):

Experiments:
Format in all cases: cell-based
Settings in all cases: Cricetulus griseus
V79-379A [1] = experiment: Cytofluorimetric analysis of V79 379A chinese hamster cells incubated under oxic conditions with the compound (10e-4 M)
In short: (§1)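 V79 379A Chinese hamster cells grown as exponential suspension cultures in Eagle's MEM (Earle's salts, suspension-modified) with 7.5% foetal calf serum. Cells incubated with drug at 37 °C under oxic (air + 5% CO2) or hypoxic (nitrogen + 5% CO2) gassing. Flow cytometry used 365 nm laser excitation at 100-200 mW. Emission collected >390 nm, or >410 nm for some compounds. Data gated on forward scatter and fluorescence to exclude debris. Mean fluorescence in arbitrary units, normalized for PMT gain and laser power.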

V79-379A [2] = experiment: Cytofluorimetric analysis of V79 379A chinese hamster cells incubated under hypoxic conditions with the compound (10e-4 M); in short: as §1
V79-379A [3] = experiment: Maximum accumulation of fluorescent metabolites in V79 379A chinese hamster cells after incubation with the compound (10e-4) at tmax; in short: as §1

SMILES | Fluorescence (V79-379A [1]) | Fluorescence (V79-379A [2]) | Tmax (V79-379A [3])
CCOC(=O)c1c(C(=O)NCCN(CCO)CC(O)Cn2ccnc2[N+](=O)[O-])cn2ccccc12 (centres undefined) | 66 AU | 1140 AU | 6 h
O=c1c(NCC(O)Cn2ccnc2[N+](=O)[O-])cnc2ccccn12 (centres undefined) | 603 AU | 1750 AU | 6 h
N#Cc1c(C(=O)NCCN(CCO)CC(O)Cn2ccnc2[N+](=O)[O-])cn2ccccc12 (centres undefined) | 27 AU | 81 AU | 6 h
O=[N+]([O-])c1nccn1CC(O)CNc1ccc(-c2cn3ccccc3n2)cc1 (centres undefined) | 417 AU | 1570 AU | 6 h
Cc1c(C)n2c(CN(C)CC(O)Cn3ccnc3[N+](=O)[O-])c(C)c(=O)n2c1=O (centres undefined) | 43 AU | 55 AU | 15 h
Cc1c(C)n2c(CNCC(O)Cn3ccnc3[N+](=O)[O-])c(C)c(=O)n2c1=O (centres undefined) | 33 AU | 89 AU | 15 h
O=[N+]([O-])c1nccn1CC(O)CNc1ccc(-c2cc3ccccn3c2)cc1 (centres undefined) | 107 AU | 169 AU | 6 h
CCOC(=O)c1c(C)c(CN(C)CCCn2ccnc2[N+](=O)[O-])c2ccccn12 | 258 AU | 765 AU | 6 h
